Screens deposited in PubChem BioAssay by several laboratories.
The sample as a whole holds a higher share of hits than the screen did.
GSH bead fluor – compound fluoresces at 488/530 nm on GSH beads; actives 0.25% (n = 190,000); fluorescence (KMESF) at 10 µM; GSH beads flow cytometry, compound fluorescence 488/530 nm; hits give high values; in the data active = fluorescence above about 89;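 note: glutathione beads carrying GST-tagged Bcl family fusion proteins plus one bare bead set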
ABCB1 block – human ABCB1 inhibition, ABCG2 as counter-screen; P08183; CCRF-Adr cells, JC-1 efflux, flow cytometry; inhibition, % at 6.6 µM; actives 0.067% (n = 190,000); in the data active = inhibition above about 40%;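 note: higher value means more JC-1 retained so stronger ABCB1 efflux block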
PKD1 kinase inh – blocks activity of human protein kinase D1. inhibition, % (no concentration beside the values). actives 0.056% (n = 200,000). PKD1 kinase fluorescence polarization assay. AID 797. Q15139
Target sequence (Q15139 whole entry, looked up): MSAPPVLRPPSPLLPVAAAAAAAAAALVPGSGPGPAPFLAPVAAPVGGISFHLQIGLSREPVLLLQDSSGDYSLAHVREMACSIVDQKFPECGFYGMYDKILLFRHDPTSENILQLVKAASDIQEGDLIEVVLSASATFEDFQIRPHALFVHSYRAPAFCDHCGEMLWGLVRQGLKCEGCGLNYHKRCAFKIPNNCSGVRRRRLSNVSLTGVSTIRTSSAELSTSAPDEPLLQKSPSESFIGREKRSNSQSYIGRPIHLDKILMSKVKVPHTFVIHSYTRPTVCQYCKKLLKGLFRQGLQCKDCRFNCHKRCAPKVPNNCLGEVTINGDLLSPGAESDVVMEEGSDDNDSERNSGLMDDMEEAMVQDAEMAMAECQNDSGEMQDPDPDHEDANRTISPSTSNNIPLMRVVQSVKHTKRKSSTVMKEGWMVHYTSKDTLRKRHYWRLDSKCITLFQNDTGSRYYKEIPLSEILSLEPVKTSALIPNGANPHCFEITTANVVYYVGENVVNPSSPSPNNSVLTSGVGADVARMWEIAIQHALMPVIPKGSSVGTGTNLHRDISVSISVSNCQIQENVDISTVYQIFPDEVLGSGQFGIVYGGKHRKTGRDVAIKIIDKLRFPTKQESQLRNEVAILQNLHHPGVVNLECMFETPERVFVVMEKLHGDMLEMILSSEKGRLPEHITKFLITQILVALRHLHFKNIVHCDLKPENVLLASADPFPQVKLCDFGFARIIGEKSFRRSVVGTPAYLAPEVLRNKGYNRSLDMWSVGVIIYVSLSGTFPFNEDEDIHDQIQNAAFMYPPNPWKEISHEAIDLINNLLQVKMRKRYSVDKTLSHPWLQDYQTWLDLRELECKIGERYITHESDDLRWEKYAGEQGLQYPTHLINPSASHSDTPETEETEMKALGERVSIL
L major viab – reduces viability of Leishmania major promastigotes; resazurin fluorescence viability; inhibition, % at 10 µM; AID 1063; actives 9% (n = 200,000);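 note: promastigotes grown with compound for 44 hours at 28 °C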
Avidin bead fluor – compound fluoresces at 488/530 nm on avidin beads | fluorescence (KMESF) at 10 µM | actives 0.38% (n = 220,000) | compound fluorescence 488/530 nm, flow cytometry; hits give high values; in the data active = fluorescence above about 47
ABCG2 inh – human ABCG2 inhibition, ABCB1 as counter-screen; Q9UNQ0; IgMXP3 cells, JC-1 efflux, flow cytometry; inhibition, % at 6.6 µM; actives 0.1% (n = 190,000); AID 1325;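 active = inhibition above 80%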
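Test system: IgMXP3 (ABCG2) plus far-red-tagged CCRF-Adr (ABCB1) cells. Reagent: JC-1 dye as substrate. Timing: 10 min exposure at 25 °C with rotation, no wash. Measured by: flow cytometric JC-1 green MFI at 530 nm. Read-out: percent efflux inhibition, scaled nicardipine 100% to DMSO 0%. Control set: nicardipine and DMSO wells.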
Of the large screens only hits and unclear results are named; the others gave an inactive call. Cut-off read from the data, not from the text of the source, unless noted: active = inhibition above about 50%; inactive = the rest.

CCS(=O)(=O)N1CCCC(C(=O)NCCCN2CCCC2=O)C1 (stereo not given)	none
Cc1ccc(C(C)C)cc1NC(=O)Nc1ccc([N+](=O)[O-])cc1	none (no result: GSH bead fluor, ABCB1 block, PKD1 kinase inh, L major viab, ABCG2 inh)
CCN(CC(=O)NCc1ccc(Cl)cc1)C(=O)c1ccc(S(=O)(=O)N(C)C)cc1	none
O=C(N/N=C/c1ccc(F)cc1)c1ccccc1	none
CN(C)CCN(C)Cc1ccccc1Sc1cccc2ccccc12	L major viab 100
Clc1ccc2c(c1)-c1[nH]ncc1CS2	none (no result: GSH bead fluor, ABCB1 block, PKD1 kinase inh, L major viab, ABCG2 inh)
Cc1cccc(C)c1NC(=O)CN(c1ccccn1)S(=O)(=O)c1ccccc1	none
COc1ccc2c(c1)C=C(CN1CCN(C3CCCC3)C(CCO)C1)CO2 (stereo not given)	L major viab 87.9
CC1CCN(C(=S)Nc2ccc(SC(F)F)cc2)CC1	L major viab 72
Cc1ccc(NC(=O)Nc2ccccc2C#N)c(Cl)c1	L major viab 66.5
C=CCn1c(N)c(C(=O)OC(C)CC)c2nc3ccccc3nc21 (stereo not given)	L major viab 99.9 (no result: ABCB1 block, ABCG2 inh)
COc1ccc(C(=O)C2CCCN(C(=O)c3cccnc3SC)C2)c(C)c1 (stereo not given)	none
Cc1ccc(N(C)C(=O)c2ccc(CNc3c(N4CCC(C)CC4)c(=O)c3=O)cc2)cc1	none (no result: GSH bead fluor, ABCB1 block, PKD1 kinase inh, L major viab, ABCG2 inh)
CCCCCCN1C=CC=C/C1=C\C=C(C#N)C#N	none (no result: GSH bead fluor, ABCB1 block, PKD1 kinase inh, L major viab, ABCG2 inh)
CCOC(=O)c1ccc(NC(=O)COC(=O)c2cccc(Oc3ccccc3)c2)cc1	none
COc1ccc(OC)c(S(=O)(=O)N2c3ccccc3CC2C)c1 (stereo not given)	L major viab 100
Cc1ccc(-n2c(SCC(=O)Nc3cccc(S(N)(=O)=O)c3)nc3ccccc32)cc1	L major viab 78
N#Cc1c(-c2ccccc2)cc(-c2ccccc2)nc1SCc1nnc(-c2ccccc2)o1	L major viab 60
NNc1nc2ccc(Cl)cc2s1	none
CC(NC(=O)C1CCCN1C(=O)OCc1ccccc1)c1ccccc1 (stereo not given)	none
O=C(CNc1cccc2ccccc12)N/N=C/c1ccc[nH]1	none (no result: GSH bead fluor, ABCB1 block, PKD1 kinase inh, L major viab, ABCG2 inh)
CN(C)CCOCCOc1ccccc1-c1ccccc1	L major viab 81
COc1ccccc1NC(=O)CSc1nc2n[nH]c(C)c2c(=N)n1-c1ccccc1Cl	L major viab 65
OCCCCNCc1ccc(OCc2ccc(Cl)cc2Cl)cc1	L major viab 100.5
Cc1ccn2c(Nc3ccccc3C)c(-c3ccccn3)nc2c1	L major viab 100.7
COC(=O)c1nc2n(n1)C(c1cc(OC)ccc1OC)C(C(=O)OC1CCCCC1)=C(C)N2 (stereo not given)	none
COc1cccc(/C=N/Nc2cc(-n3nc(C)cc3-c3ccccc3)ncn2)c1O	L major viab 67
Cc1c(Cl)cccc1NC(=S)NN1CCOCC1	none
C/C(Cc1ccccc1)=N\NC(=O)CNC(=O)c1ccccc1O	none (no result: GSH bead fluor, ABCB1 block, PKD1 kinase inh, L major viab, ABCG2 inh)
O=C(NC(CCl)c1ccccc1)c1ccc(Cl)cc1 (stereo not given)	none
CC1C(C)C(O)(c2ccccc2)CCN1C (stereo not given)	L major viab 69.3
N#Cc1c(Nc2ccccc2)sc(C(=O)c2ccc(F)cc2)c1N	L major viab 65.5
O=C(c1nc2ncccn2n1)N1CCN(c2ccc(F)cc2)CC1	none
Cc1ccccc1NC(=O)CSCC(=O)Nc1ccccc1C	none
O=C(C(Cc1ccccc1)NS(=O)(=O)c1cccc2cccnc12)N1CCc2ccccc21 (stereo not given)	L major viab 93.6
Cc1cc(C)c(C(=O)CSc2nnc(C)c(=O)[nH]2)cc1C	none
COc1ccc(CCNC(=O)CCc2ccc(S(=O)(=O)NC(C)C)cc2)cc1	none
COc1cc(/C=C(\C#N)c2nc(-c3cc4ccccc4oc3=O)cs2)ccc1O	L major viab 61
COc1ccnc(Oc2ccc3ccccc3c2)c1C#N	none
CC1=C(C(=O)Nc2ccccc2)C(c2cccnc2)n2nc(-c3cccnc3)nc2N1 (stereo not given)	none
CCOC(=O)c1nnn(CC(=O)N2N=C(c3cccc4ccccc34)CC2c2ccccc2)c1C(=O)OCC (stereo not given)	L major viab 52
CCOc1ccc(C(c2c(NC(=O)c3ccccc3)sc(C)c2C)N2CCN(C)CC2)cc1 (stereo not given)	L major viab 51.6
COc1ccc(N(C(C)=O)S(=O)(=O)c2cccc3cccnc23)cc1	L major viab 54.1
CC1=CC(=O)C(C(C)C)=C/C1=N/OS(=O)(=O)c1ccccc1	none (no result: GSH bead fluor, ABCB1 block, PKD1 kinase inh, L major viab, ABCG2 inh)
COc1ccccc1N1CCN(CC(O)COc2ccc3c(c2)OCO3)CC1 (stereo not given)	none
O=S(=O)(Nc1nc2ccccc2nc1Nc1cccc(S(=O)(=O)N2CCCCC2)c1)c1ccccc1	L major viab 69.0
CC(=O)c1ccc(N/N=C(/C(N)=O)C2=NC(C)(C)Cc3ccccc32)cc1	none
CCC1(C)Cc2nc3[nH]c(=S)n(-c4ccccc4)c(=O)c3cc2CO1 (stereo not given)	L major viab 56
O=C(N/N=C/c1cc(Cl)ccc1O)C(=O)Nc1ccccc1OC(F)(F)C(F)F	L major viab 99.2
CC(C)(C)C(=O)OCc1nc(-c2ccc(F)cc2)cs1	none (no result: GSH bead fluor, ABCB1 block, PKD1 kinase inh, L major viab, ABCG2 inh)
CCOc1ccc(NC(=S)NCCN2CCN(Cc3ccccc3)CC2)cc1	none
CCN1CCN(c2nc(-c3cccs3)nc3ccccc23)CC1	none
O=c1c(Br)c(Br)cnn1-c1ccccc1	L major viab 101
O=C(N/N=C/c1ccc(Cl)cc1)c1sccc1OCc1ccc(F)cc1	L major viab 85
Cc1ccc(C(=O)O/N=C/c2ccc3c(c2)OCO3)cc1	L major viab 59
CSc1ccc(C(=S)N2CCN(Cc3ccccc3)CC2)cc1	L major viab 94
COc1ccc(S(=O)(=O)N[C@@H](C)C(=O)OCC(=O)Nc2cc3oc4ccccc4c3cc2OC)cc1	none
S=C(c1ccc(Cl)cc1)N1CCN(Cc2ccccc2)CC1	none
CC1=NN(c2ccccc2)C(=O)/C1=C/c1cccs1	none
Cc1cc(Cl)ccc1NC(=O)CCC(=O)N/N=C/c1cc([N+](=O)[O-])ccc1O	L major viab 92
CN(CCCCCCCCC(=O)/C=N/O)Cc1ccccc1	L major viab 87.3
O=C(NCC1COc2ccccc2O1)c1ccc(NC(=O)C(c2ccccc2)c2ccccc2)cc1 (stereo not given)	L major viab 91.9
S=C(Nc1ccc(Cl)cc1)N1CCN(C2CCCCC2)CC1	L major viab 80.5
